Reference: ChEMBL document CHEMBL1131072, “Synthesis, physicochemical properties, and evaluation of N-substituted-2-alkyl-3-hydroxy-4(1H)-pyridinones” (J Med Chem, 1998)

What was measured:
[1] = Partition coefficient (logD7.4); type: physicochemical; conditions: octanol/water, pH 7.4
Outline: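 Shake-flask used a 100:1 or 1:100 phase ratio, 1 h stirring, centrifugation, and aqueous absorbance, repeated at least four times. Fe complexes were made at 10:1 ligand:Fe (10^-3/10^-4 M) and read at 460 nm. Reported as mean ± SD.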

Rattus norvegicus [2] = test: The amount iron excretion in the bile duct-cannulated rats when iron chelator administered orally at dose 142 mg/kg; type: functional; conditions: route oral
Outline: (§1)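 Non-iron-overloaded male Fischer rats (200–240 g) with bile-duct cannulas in metabolic cages. Control bile/urine was collected for 3 h; chelator was then given subcutaneously or by gavage. Bile was collected in 3-h fractions over 24 h, plus 24-h urine. Iron was measured by bathophenanthroline colorimetry (TCA/HCl, 65 °C 4 h, A535) against iron standards after blank subtraction.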

Rattus norvegicus [3] = test: The amount iron excretion in the bile duct-cannulated rats when iron chelator administered subcutaneously at dose 142 mg/kg; type: functional; conditions: route subcutaneous; outline: as §1
[4] = Compound was determined for their affinity constants(log K2) with Fe(III) complex.; type: ADME
Outline: (§2)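 Stepwise constants K1, K2 and K3 came from simultaneous spectrophotometric/potentiometric pH titrations of ligand with iron(III). Parameters were obtained by global optimization over titrations at several ligand and iron(III) concentrations, using the Fe3+/L− stepwise model (FeL2+, FeL2+, FeL3).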

[5] = Compound was tested for equilibrium constants (pKa1) potentiometrically; type: physicochemical; conditions: read-out: pKa1
Outline: (§3)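 Potentiometric titration in 0.1 M KCl (25 mL), acidified with 0.2 M HCl and titrated with 0.2 M KOH in 0.01-mL increments. Run at 25 ± 0.5 °C under argon, with the electrode zero set by a blank titration (Gran's plot). Data were fitted with TITRFIT; pKa accuracy ±0.02 pH unit.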

[6] = Compound was determined for their affinity constants(log K1) with Fe(III) complex.; type: ADME
Outline: (§4)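 Stepwise Fe(III) stability constants (K1, K2, K3) came from simultaneous spectrophotometric/potentiometric pH titrations of ligand with iron(III) at several ligand and Fe(III) concentrations. Parameters were fitted by global optimization, and spectra were followed across pH.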

[7] = Compound was determined for their EDTA competition value(log beta3) of affinity constants.; type: ADME
Outline: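 Spectrophotometric competition against EDTA on an automated titration system. The iron(III) complex was prepared at 5:1 ligand:Fe molar ratio in 0.1 M MOPS, pH 7.4, then titrated with EDTA. Spectral data were fitted in COMPT1 to give log β3, accurate to ±0.02 log unit.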

[8] = Compound was tested for equilibrium constants (pKa1) spectrophotometrically.; type: physicochemical; conditions: read-out: pKa1
Outline: (§5)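 The UV/vis spectrum was recorded alongside each potentiometric titration step: 0.1 M KCl, HCl-acidified, titrated with 0.2 M KOH at 25 ± 0.5 °C under argon. Spectral data were fitted with TITRFIT (modified NONLIN) to give pKa, accurate to ±0.02 pH unit.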

[9] = Compound was tested for equilibrium constants (pKa3) of the (carboxyalkyl) pyridinone corresponds to the […] function spectrophotometrically..; type: physicochemical; conditions: read-out: pKa3; outline: as §5
[10] = Compound was determined for their affinity constants(log K3) with Fe(III) complex.; type: ADME; outline: as §2
[11] = Spectrophotometric values of pKa2 and pKa3
[12] = Potentiometric values of pKa2 and pKa3
[13] = Compound was tested for equilibrium constants (pKa3) of the (carboxyalkyl) pyridinone corresponds to the […] function potentiometrically; type: physicochemical; conditions: read-out: pKa3; outline: as §3
[14] = Compound was tested for equilibrium constants (pKa2) of the (hydroxyalkyl)pyridinone corresponds to the 3-hydroxy function potentiometrically
Rattus norvegicus [15] = test: The amount iron excretion in the bile duct-cannulated rats when iron chelator administered subcutaneously at dose 132 mg/kg; type: functional; conditions: route subcutaneous; outline: as §1
[16] = Compound was tested for equilibrium constants (pKa2) of the (hydroxyalkyl)pyridinone corresponds to the 3-hydroxy function spectrophotometrically..
Rattus norvegicus [17] = test: The amount iron excretion in the bile duct-cannulated rats when iron chelator administered orally at dose 132 mg/kg; type: functional; conditions: route oral; outline: as §1
Rattus norvegicus [18] = test: The amount iron excretion in the bile duct-cannulated rats when iron chelator administered subcutaneously.; type: functional; outline: as §1
Rattus norvegicus [19] = test: The amount iron excretion in the bile duct-cannulated rats when iron chelator administered orally.; type: functional; outline: as §1
Rattus norvegicus [20] = test: The dose of the iron chelator administered in the bile duct-cannulated rats.; type: functional; outline: as §1
Rattus norvegicus [21] = test: The amount iron excretion in the bile duct-cannulated rats when iron chelator administered orally at dose 122 mg/kg; type: functional; conditions: route oral; outline: as §1
Rattus norvegicus [22] = test: The amount iron excretion in the bile duct-cannulated rats when iron chelator administered subcutaneously at dose 122 mg/kg; type: functional; conditions: route subcutaneous; outline: as §1
Rattus norvegicus [23] = test: The amount iron excretion in the bile duct-cannulated rats when iron chelator administered subcutaneously at dose 100 mg/kg; type: functional; conditions: route subcutaneous
Outline: (§6)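 Male Fischer rats (200–240 g), non-iron-overloaded and bile duct-cannulated, were kept in metabolic cages. Control bile and urine were collected for 3 h, then compound was given (subcutaneously or by gavage). Bile was collected at 3-h intervals over 24 h, with urine pooled over 24 h. Buprenorphine was given for analgesia. Iron was read by bathophenanthroline colorimetry (535 nm) after acid digestion (65 °C, 4 h) against iron standards.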

[24] = Compound was determined for their affinity constants(log K2) with Fe(III) complex; type: ADME; outline: as §4
Rattus norvegicus [25] = test: The amount iron excretion in the bile duct-cannulated rats when iron chelator administered orally at dose 100 mg/kg; type: functional; conditions: route oral; outline: as §6

Q: With `CCOC(Cn1ccc(=O)c(O)c1C)OCC` as the compound, how does the logD [1] read?
A: 0.21

Q: With `CNC(=O)CCn1ccc(=O)c(O)c1C` as the compound, how does the logD [1] read?
A: -1.15

Q: Which logD [1] does the source give for `Cc1c(O)c(=O)ccn1C(CO)CO` here?
A: -1.7

Q: For `CNC(=O)CCCn1ccc(=O)c(O)c1C`, which logD [1] is on record?
A: -1.08

Q: For `CCc1c(O)c(=O)ccn1CCCO`, which Iron excretion (Rattus norvegicus [2]) is on record?
A: 265 µg/kg

Q: What about the logD [1] of the same compound?
A: -0.32

Q: What about the Iron excretion (Rattus norvegicus [3]) of the same compound?
A: 634 µg/kg

Q: Which logD [1] does the source give for `COC(Cn1ccc(=O)c(O)c1C)OC` here?
A: -0.46

Q: For `Cc1c(O)c(=O)ccn1CC(C)(C)O`, which logD [1] is on record?
A: -0.77

Q: For `C=CCn1ccc(=O)c(O)c1CC`, which logD [1] is on record?
A: 0.47

Q: With `CCc1c(O)c(=O)ccn1CCC(=O)O` as the compound, how does the “Log K2” value [4] read?
A: 11.4

Q: And the pKa [5]?
A: 3.12

Q: And the “Log K1” value [6]?
A: 16.6

Q: What about the “Log beta3” value [7] of the same compound?
A: 37

Q: And the pKa [8]?
A: 3.22

Q: And the pKa [9]?
A: 9.91

Q: What about the “Log K3” value [10] of the same compound?
A: 7.9

Q: What about the logD [1] of the same compound?
A: -1.6

Q: What about the pKa [11] of the same compound?
A: 9.91

Q: What about the pKa [12] of the same compound?
A: 9.89

Q: And the pKa [13]?
A: 9.89

Q: With `COC(=O)CCn1ccc(=O)c(O)c1C` as the compound, how does the logD [1] read?
A: -0.77

Q: With `CCc1c(O)c(=O)ccn1CCCC(=O)O` as the compound, how does the pKa [5] read?
A: 3.21

Q: And the pKa [8]?
A: 3.42

Q: What about the pKa [9] of the same compound?
A: 9.99

Q: What about the logD [1] of the same compound?
A: -1.38

Q: What about the pKa [11] of the same compound?
A: 9.99

Q: What about the pKa [12] of the same compound?
A: 9.89

Q: And the pKa [13]?
A: 9.89

Q: For `Cc1nccc(O)c1O`, which logD [1] is on record?
A: -0.5

Q: With `CCc1c(O)c(=O)ccn1CCO` as the compound, how does the “Log K2” value [4] read?
A: 11.6

Q: What about the pKa [5] of the same compound?
A: 3.31

Q: And the “Log K1” value [6]?
A: 15.7

Q: And the “Log beta3” value [7]?
A: 36.8

Q: What about the pKa [14] of the same compound?
A: 9.77

Q: And the pKa [8]?
A: 3.34

Q: And the Iron excretion (Rattus norvegicus [15])?
A: 698 µg/kg

Q: And the pKa [16]?
A: 9.75

Q: And the Iron excretion (Rattus norvegicus [17])?
A: 819 µg/kg

Q: What about the “Log K3” value [10] of the same compound?
A: 9.4

Q: And the logD [1]?
A: -0.66

Q: And the pKa [11]?
A: 9.75

Q: What about the pKa [12] of the same compound?
A: 9.77

Q: Which logD [1] does the source give for `Cc1c(O)c(=O)ccn1C(C)C` here?
A: 0.05

Q: Which logD [1] does the source give for `CCNC(=O)CCn1ccc(=O)c(O)c1C` here?
A: -0.82

Q: With `CCOCCCn1ccc(=O)c(O)c1C` as the compound, how does the logD [1] read?
A: 0.12

Q: For `COCCn1ccc(=O)c(O)c1C`, which logD [1] is on record?
A: -0.41

Q: Which logD [1] does the source give for `Cc1c(O)c(=O)ccn1CCN` here?
A: -1.55

Q: With `C=CCn1ccc(=O)c(O)c1C` as the compound, how does the logD [1] read?
A: 0.03

Q: With `CCOC(=O)CCn1ccc(=O)c(O)c1C` as the compound, how does the logD [1] read?
A: -0.24

Q: What does the source list for `Cc1c(O)c(=O)ccn1CC(O)CO` (stereo unspecified)?
A: Iron excretion (Rattus norvegicus [18]): 142 µg/kg; Iron excretion (Rattus norvegicus [19]): 104 µg/kg; Dose (Rattus norvegicus [20]): 143 mg/kg

Q: For `Cc1c(O)c(=O)ccn1CC(C)C`, which logD [1] is on record?
A: 0.65

Q: Which logD [1] does the source give for `CCn1ccc(=O)c(O)c1C` here?
A: -0.31

Q: Which logD [1] does the source give for `CCc1c(O)c(=O)ccn1CCCCO` here?
A: -0.28

Q: For `CCCCCn1ccc(=O)c(O)c1C`, which logD [1] is on record?
A: 1.24

Q: Which logD [1] does the source give for `CCCCn1ccc(=O)c(O)c1C` here?
A: 0.7

Q: Which Iron excretion (Rattus norvegicus [15]) does the source give for `Cc1c(O)c(=O)ccn1CCCO` here?
A: 383 µg/kg

Q: And the Iron excretion (Rattus norvegicus [17])?
A: 414 µg/kg

Q: Which logD [1] does the source give for `CCc1c(O)c(=O)ccn1CC` here?
A: 0.23

Q: For `CCCCCCn1ccc(=O)c(O)c1C`, which logD [1] is on record?
A: 1.89

Q: For `CCc1nccc(O)c1O`, which logD [1] is on record?
A: 0.05

Q: For `CCc1c(O)c(=O)ccn1CCOC`, which logD [1] is on record?
A: 0.04

Q: For `CCOCCCn1ccc(=O)c(O)c1CC`, which logD [1] is on record?
A: 0.72

Q: With `CCCn1ccc(=O)c(O)c1CC` as the compound, how does the logD [1] read?
A: 0.7

Q: Which logD [1] does the source give for `CCCNC(=O)CCn1ccc(=O)c(O)c1C` here?
A: -0.4

Q: Which logD [1] does the source give for `COCC(C)n1ccc(=O)c(O)c1C` (stereo unspecified) here?
A: -0.26

Q: For `Cc1c(O)c(=O)ccn1CCCCO`, which logD [1] is on record?
A: -0.75

Q: What does the source list for `Cc1c(O)c(=O)ccn1CCO`?
A: pKa [5]: 3.44; Iron excretion (Rattus norvegicus [21]): 272 µg/kg; pKa [14]: 9.65; pKa [8]: 3.43; pKa [16]: 9.72; logD [1]: -1.1; pKa [11]: 9.72; pKa [12]: 9.65; Iron excretion (Rattus norvegicus [22]): 353 µg/kg

Q: With `Cc1c(O)c(=O)ccn1CCCC(=O)O` as the compound, how does the logD [1] read?
A: -2.75

Q: Which logD [1] does the source give for `CCN(C)C(=O)CCn1ccc(=O)c(O)c1C` here?
A: -0.66

Q: For `CCN(CC)C(=O)CCn1ccc(=O)c(O)c1C`, which logD [1] is on record?
A: -0.36

Q: Which logD [1] does the source give for `Cc1c(O)c(=O)ccn1CCC(=O)N(C)C` here?
A: -1

Q: With `CCc1c(O)c(=O)ccn1C(C)C` as the compound, how does the logD [1] read?
A: 0.73

Q: For `Cc1c(O)c(=O)ccn1CCC(=O)O`, which pKa [5] is on record?
A: 3.1

Q: What about the pKa [8] of the same compound?
A: 3.19

Q: And the pKa [9]?
A: 9.51

Q: And the logD [1]?
A: -2.92

Q: What about the pKa [11] of the same compound?
A: 9.51

Q: And the pKa [12]?
A: 9.49

Q: What about the pKa [13] of the same compound?
A: 9.49

Q: For `Cc1c(O)c(=O)ccn1CCC(=O)NC(C)C`, which logD [1] is on record?
A: -0.47

Q: With `CCCCn1ccc(=O)c(O)c1CC` as the compound, how does the logD [1] read?
A: 1.22

Q: For `CCc1c(O)c(=O)ccn1C`, which logD [1] is on record?
A: -0.21

Q: Which “Log K1” value [6] does the source give for `Cc1c(O)c(=O)ccn1C` [DEFERIPRONE] here?
A: 14.9

Q: And the Iron excretion (Rattus norvegicus [23])?
A: 292 µg/kg

Q: What about the “Log K2” value [24] of the same compound?
A: 12.2

Q: What about the “Log K3” value [10] of the same compound?
A: 9.8

Q: And the Iron excretion (Rattus norvegicus [25])?
A: 351 µg/kg

Q: And the logD [1]?
A: -0.77

Q: What about the pKa [11] of the same compound?
A: 9.64
